Assay type in all cases: functional
The subject of test [1] is MCF7. In words: Growth inhibition of MCF7 cells after 4 days. Conditions: Homo sapiens, MCF7, 96 h. The essentials:
(§1)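 Adherent lines (HeLa S3 in MEM/7% FCS; MCF7 and ADR-Res) seeded at 2 · 10^3 cells per well. After one day, compounds in DMSO were diluted in culture medium over a 5-point range and added. Cells stained with 0.2% crystal violet in 20% ethanol for 1 h, washed, solubilized in 10% acetic acid, A570 read. GI50 = concentration giving 50% growth inhibition versus control.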

The test system of a further test is HeLa. In words: Growth inhibition of HeLa cells after 4 days. The following applies: Homo sapiens, 96 h. A digest of the protocol: as §1
Test [2] deals with CEM/C2. Description: Ratio of GI50 for camptothecin-resistant human CEM/C2 cells to GI50 for human CEM cells. The essentials: (§2)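 Relative resistance index from GI50 values in paired 5-point growth inhibition assays run in parallel: GI50 in the mutant line (CEM/C2 or MX2) divided by GI50 in its parental line (CEM or HL60).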
The subject of test [3] is HL-60. In words: Growth inhibition of human HL60 cells by Almar blue assay. A digest of the protocol: (§3)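 Leukemia lines (CEM, topo I-mutant CEM/C2, HL60, topo II-mutant MX2) seeded in 96-well plates. HL60/MX2 were kept in RPMI1640 with 10% FCS, 10 mM Hepes and 2 mM glutamine. After one day, DMSO-dissolved compounds were diluted in medium over a 5-point range and added. GI50 = concentration giving 50% growth inhibition versus control.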

In test [4] the test system is CEM/C2. Description: Growth inhibition of topoisomerase 1 mutated CEM/C2 cells by Alamar blue assay. The following applies: Homo sapiens. A digest of the protocol:
as §3

Test [5] deals with MCF7. Description: Growth inhibition of adriamycin-resistant MCF7 cells after 4 days. The following applies: Homo sapiens, MCF7, 96 h. A digest of the protocol:
as §1

Test [6] can be described thus: Growth inhibition of topoisomerase 2 mutated mitoxantrone-resistant MX2 cells by Alamar blue assay. Conditions: Homo sapiens. The essentials:
as §3

In test [7] the test system is HL-60. In words: Ratio of GI50 for mitoxantrone-resistant human MX2 cells to GI50 for human HL60 cells. The essentials: as §2
The next test relates to CCRF-CEM. In words: Growth inhibition of human CEM cells by Alamar blue assay. The essentials:
as §3

Structures are written as SMILES.

On to `CCN(CC)CCOc1ccc2nc3c(cc2c1)Cn1c-3nc2ccccc2c1=O`, for which the GI50 with MCF7 [1] was found to be 3 µM; with HeLa, 2 µM; in the test with HL-60 [3] it was 4 µM; in the test with CEM/C2 [4] it was 7 µM; with MCF7 [5] it was 4 µM; in test [6], 10 µM. Also, in the test with CCRF-CEM, the GI50 worked out at 3 µM. Moreover, the RatioGI50 in the test with CEM/C2 [2] is 2; in the test with HL-60 [7] it was 2.5.
`CN(C)CCOc1ccc2nc3c(cc2c1)Cn1c-3nc2ccccc2c1=O`: the GI50 in the test with MCF7 [1] is 2 µM; in the test with HeLa it was 2 µM; in the test with HL-60 [3] it was 4 µM; with CEM/C2 [4] it was 7 µM; in the test on MCF7 [5], 4 µM; in test [6] it was 9 µM. In addition, in the test with CCRF-CEM, the 50% growth inhibitory concentration (GI50) worked out at 3 µM. The RatioGI50 with CEM/C2 [2] and in the test with HL-60 [7] was 2 each time.
On to `CN(C)Cc1c(O)ccc2nc3c(cc12)Cn1c-3nc2ccccc2c1=O`, for which the GI50 is 13 µM in the test with MCF7 [1]; 10 µM in the test on HeLa; 20 µM with HL-60 [3]; over 40 µM in the test on CEM/C2 [4]; over 20 µM with MCF7 [5]; over 40 µM in test [6]. For the same molecule, the 50% growth inhibitory concentration (GI50) in the test on CCRF-CEM is 30 µM. For the same molecule, the RatioGI50 in the test on CEM/C2 [2] was over 1.5; in the test on HL-60 [7], over 2.
In the case of `O=c1c2ccccc2nc2n1Cc1cc3c(CN4CCOCC4)c(O)ccc3nc1-2`, the GI50 in the test on MCF7 [1], in the test with HeLa and with MCF7 [5] was over 20 µM in each case.
On to `O=c1c2ccccc2nc2n1Cc1cc3cc(O)ccc3nc1-2` [10-HYDROXYLUOTONIN A], for which the results for the GI50 with MCF7 [1], with HeLa and with MCF7 [5] were over 20 µM, over 10 µM and over 20 µM, respectively.
Consider `COc1ccc2nc3c(cc2c1)Cn1c-3nc2ccccc2c1=O` [10-METHOXYLUOTONIN A], for which the results for the GI50 in the test on MCF7 [1], in the test on HeLa and in the test on MCF7 [5] were over 20 µM, over 10 µM and over 20 µM, respectively.
On to `CC(=O)Nc1cccc2c(=O)n3c(nc12)-c1nc2ccccc2cc1C3` [16-ACETAMIDOLUOTONIN A], for which the GI50 in the test on MCF7 [1], in the test with HeLa and in the test on MCF7 [5] was over 20 µM in each case.
Turning to `Nc1cccc2c(=O)n3c(nc12)-c1nc2ccccc2cc1C3` [16-AMINOLUOTONIN A], the GI50 in the test on MCF7 [1] is 2 µM; with HeLa it was 2 µM; with HL-60 [3], 15 µM; in the test on CEM/C2 [4] it was over 40 µM; with MCF7 [5], 3 µM; in test [6] it was over 40 µM. Further, it took 6 µM to inhibit growth with CCRF-CEM by half (GI50). Besides, the RatioGI50 with CEM/C2 [2] was over 7; in the test with HL-60 [7], over 2.5.
In the case of `O=c1c2cccnc2nc2n1Cc1cc3ccccc3nc1-2` [16-AZALUOTONIN A], the concentration for 50% growth inhibition (GI50) with MCF7 [1], in the test with HeLa and with MCF7 [5] was over 20 µM throughout.
`O=c1c2cccc(Cl)c2nc2n1Cc1cc3ccccc3nc1-2` [16-CHLOROLUOTONIN A]: the figures for the 50% growth inhibitory concentration (GI50) in the test on MCF7 [1], with HeLa and in the test on MCF7 [5] were 10 µM, over 10 µM and 13 µM, respectively.
`COc1cccc2c(=O)n3c(nc12)-c1nc2ccccc2cc1C3` [16-METHOXYLUOTONIN A]: the GI50 was over 20 µM in the test with MCF7 [1], 12 µM with HeLa and over 20 µM with MCF7 [5].
Consider `O=c1c2cc(O)c(O)cc2nc2n1Cc1cc3ccccc3nc1-2` [17,18-DIHYDROXYLUOTONIN A], for which the GI50 with MCF7 [1] was 10 µM; in the test on HeLa, 6 µM; in the test with HL-60 [3] it was over 40 µM; with CEM/C2 [4], over 40 µM; in the test with MCF7 [5], over 20 µM; in [6] it was over 40 µM. In the test on CCRF-CEM, this molecule yielded a GI50 of 9 µM. The RatioGI50 in the test with CEM/C2 [2] is over 4.
Regarding `COc1cc2nc3n(c(=O)c2cc1OC)Cc1cc2ccccc2nc1-3` [17,18-DIMETHOXYLUOTONIN A], the concentration for 50% growth inhibition (GI50) in the test with MCF7 [1] is over 20 µM; in the test with HeLa, over 10 µM; in the test on MCF7 [5] it was over 20 µM.
For `CC[C@@]1(O)C(=O)OCc2c1cc1n(c2=O)Cc2cc3ccccc3nc2-1` [CAMPTOTHECIN], the GI50 in the test on MCF7 [1] is 0.01 µM; in the test on HeLa, 0.01 µM; with HL-60 [3], 0.03 µM; in the test with CEM/C2 [4] it was over 1 µM; in the test with MCF7 [5] it was 0.01 µM; in test [6] it was 0.02 µM. In the test with CCRF-CEM, growth was halved (GI50) at 0.002 µM. For the same molecule, in the test on CEM/C2 [2], the RatioGI50 was over 500.
As for `CCc1c2c(nc3ccc(OC(=O)N4CCC(N5CCCCC5)CC4)cc13)-c1cc3c(c(=O)n1C2)COC(=O)[C@]3(O)CC` [IRINOTECAN], the concentration for 50% growth inhibition (GI50) with MCF7 [1], with HeLa and in the test on MCF7 [5] was over 1 µM each time.
Consider `O=c1c2ccccc2nc2n1Cc1cc3ccccc3nc1-2` [LUOTONIN A], for which the GI50 in the test on MCF7 [1] was 3 µM; in the test on HeLa it was 3 µM; in the test on CEM/C2 [4] it was over 40 µM; in the test with MCF7 [5], 5 µM; in the test with CCRF-CEM, at least 40 µM.
Turning to `O=C1c2c(O)ccc(O)c2C(=O)c2c(NCCNCCO)ccc(NCCNCCO)c21` [MITOXANTRONE], the GI50 was 0.01 µM in the test with HL-60 [3] and 0.13 µM in [6]. Also, the RatioGI50 with HL-60 [7] is 13.
Turning to `CC[C@@]1(O)C(=O)OCc2c1cc1n(c2=O)Cc2cc3c(CN(C)C)c(O)ccc3nc2-1` [TOPOTECAN], the GI50 is 0.05 µM in the test with MCF7 [1], 0.03 µM in the test on HeLa and 0.04 µM in the test on MCF7 [5].

Values taken from ChEMBL document CHEMBL1139925, “Synthesis and topoisomerase poisoning activity of A-ring and E-ring substituted luotonin A derivatives” (2007).
